The source made the active and inactive calls. The rule behind the calls is not given here.
Experiments:
PC-12 [1] = assay: Stimulation of nerve growth factor-mediated neurite outgrowth in rat PC12 cells incubated for 96 hrs in presence of 20 ng/ml NGF by phase contrast microscopy; assay type: functional, cell-based
Method in brief: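 PC12 cells (DMEM, 5% FBS, 5% HS, 37 °C, 5% CO2) were detached with 1 mM EGTA/PBS for 15 min and seeded on poly-L-lysine at 3 × 10^4 cells/well. After 24 h they got test medium (1% FBS, 1% HS, 20 ng/mL NGF, graded compound levels) for 96 h. Cells were scored by phase contrast (neurite ≥ soma diameter) as % neurite-bearing; triplicates; EC50 by regression.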

PC-12 [2] = assay: Stimulation of neurite outgrowth in rat PC12 cells incubated for 96 hrs in absence of 20 ng/ml NGF by phase contrast microscopy; assay type: functional, cell-based
[3] = Rattus norvegicus, PC-12, 96 h, read-out: EC50

Compound	EC50 (PC-12 [1]; [3])	Activity (PC-12 [2])	EC50 (PC-12 [1]; pc-12)
C=C[C@@]1(C)CC[C@H]2C(=CC[C@H]3[C@](C)(CO)CCC[C@]23C)[C@H]1O	7.6 µM		
CC(C)[C@@]12C=C3[C@@H](O)C[C@@H]4[C@@](C)(C(=O)O)CCC[C@@]4(C)[C@]3(CC1)OO2	10.6 µM		
CC(C)[C@@]12CC[C@@]3(CC[C@H]4[C@](C)(C(=O)O)CCC[C@]4(C)C3=O)[C@@H]1O2	> 30 µM		
CC(C)c1ccc2c(c1)C(=O)C[C@H]1[C@](C)(C(=O)O)CCC[C@]21C		inactive	Not Active
C=C[C@@]1(C)CCC2=C(C1)[C@H](OC)C[C@H]1[C@](C)(C(=O)O)CCC[C@]21C		inactive	Not Active
C=C(C)c1ccc2c(c1)CC[C@H]1[C@](C)(C(=O)O)CCC[C@]21C	> 30 µM		
CC(C)c1ccc2c(c1)[C@H](O)C[C@H]1[C@](C)(C(=O)O)CCC[C@]21C		inactive	Not Active
CC1(C)C(=O)CC[C@]2(C)[C@@H]1CC[C@]13C[C@@H](CC[C@H]12)[C@](O)(CO)C3	19.7 µM		
CC(=O)OC[C@]1(O)C[C@]23CC[C@@H]4C(C)(C)C(=O)CC[C@@]4(C)[C@@H]2CC[C@@H]1C3	11 µM		
CC(C)[C@]12CC[C@@]34O[C@@]3(CC[C@H]3[C@](C)(C(=O)O)CCC[C@@]34C)[C@H]1O2		inactive	Not Active
C=C[C@@]1(C)CCC2=C(C1)[C@H](OC)C[C@H]1[C@](C)(CO)CCC[C@]21C		inactive	Not Active
C=C[C@@]1(C)CC[C@H]2C(=CC[C@@H]3[C@]2(C)CCC[C@@]3(C)C(=O)O)[C@H]1O	16 µM		
C=C[C@@]1(C)CC[C@H]2C(=CC[C@@H]3[C@]2(C)CCC[C@@]3(C)O)[C@H]1O		inactive	Not Active
C=C1CC[C@H]2C(C)(C)C(=O)CC[C@]2(C)[C@H]1CC/C(C)=C/C(=O)O	6 µM		

— ChEMBL document CHEMBL3588824, “Bioactive Diterpenoids from the Leaves of Callicarpa macrophylla” (J Nat Prod, 2015)
